Screening results: PubChem, several laboratories
PKA-R2B act: activators of PKA-R2B holoenzyme, primary screen, biochemical, fluorescence polarization, Cy5-IP20, human; cAMP-dependent protein kinase catalytic subunit beta (Homo sapiens) + cAMP-dependent …; activation, % at 11.4 µM; 0.079% of 340,000 active; PKA-R2B holoenzyme dissociation; R2B truncated from residue 108, S112A mutant; 0% DMSO only, 100% 113 µM cGMP;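 active = activation above a cutoff set at the mean over all compounds plus 3 SD, cut at about 18% in these data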;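 note: higher means more holoenzyme dissociation and a rise in polarization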
Target sequence (P31323 whole entry, looked up, other chains not shown, the tested form may be a part): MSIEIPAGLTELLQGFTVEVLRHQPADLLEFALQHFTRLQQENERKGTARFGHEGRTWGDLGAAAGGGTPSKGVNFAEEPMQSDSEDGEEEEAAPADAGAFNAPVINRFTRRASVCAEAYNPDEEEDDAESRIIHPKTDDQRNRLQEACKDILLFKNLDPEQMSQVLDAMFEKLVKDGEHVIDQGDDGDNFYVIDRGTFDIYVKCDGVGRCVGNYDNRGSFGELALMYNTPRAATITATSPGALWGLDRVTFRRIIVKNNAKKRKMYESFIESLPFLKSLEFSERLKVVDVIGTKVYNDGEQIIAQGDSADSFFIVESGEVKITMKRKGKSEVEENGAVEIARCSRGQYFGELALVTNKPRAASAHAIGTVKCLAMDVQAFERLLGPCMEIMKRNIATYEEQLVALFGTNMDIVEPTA
S100A4 inh HTS: inhibitors of S100A4-myosin IIA peptide binding, primary screen, biochemical, fluorescence polarization, TAMRA-MyoIIA peptide; Protein S100-A4 (Homo sapiens), P26447; inhibition, % at 10.7 µM; 0.14% of 360,000 active; AID 652163, 2013;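 active = mean inhibition of at least 70% across replicates, with every replicate also reaching that level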
Target sequence (P26447 whole entry, looked up): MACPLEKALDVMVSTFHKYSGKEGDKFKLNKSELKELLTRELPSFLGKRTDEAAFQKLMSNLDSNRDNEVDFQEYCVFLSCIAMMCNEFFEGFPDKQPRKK
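incubation = readout 5 min after mixing, signal stable up to 60 min | system = S100A4 monomer protein | buffer or medium = HEPES pH 7.2 with CaCl2, KCl, NaCl, DTT, Triton | benchmarks = neutral control DMSO, positive control TFP | also added = fluorescent myosin IIA peptide, 5 nM | compound dosing = one concentration per compound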
CRFR2-BP antag: antagonists of CRF-BP/CRF-R2 complex, primary screen, cell-based, HEK293, calcium dye fluorescence, uHTS | inhibition, % at 11.8 µM | 0.59% of 350,000 active | CRF-induced calcium fluorescence;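 active = inhibition of the ligand-induced calcium signal above about 50% at the single tested concentration, limit read from the data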
SIRT5 block: SIRT5 desuccinylase inhibitors, primary screen, biochemical, fluorescence imaging, single point, set 5. NAD-dependent protein deacylase sirtuin-5, mitochondrial (Homo sapiens), Q9NXA8. Purified SirT5, succinyl-peptide AMC, trypsin-coupled fluorescence. inhibition, % at 15 µM. 1.1% of 330,000 active. AID 652115, 2013; in the data active = inhibition above about 15%
PKA-R1A act: activators of PKA-R1A holoenzyme, primary screen, biochemical, fluorescence polarization, Cy5-IP20, bovine R1A, mouse PKAc; PKA-R1A dissociation; scaled: DMSO 0%, 113 µM cGMP 100%; AID 504707, 2011; activation, % at 11.4 µM; 0.083% of 340,000 active;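 active = percent activation above the mean of all tested compounds plus 3 SD, cut at about 19% in these data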;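 note: higher means more PKAc released from R1A so a rise in polarization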
Starred values were filed as active, the others as inactive; . = no result shown; ! = not confirmed by another sample. Compounds with a hit are over-represented: about 1.5% of the library has one in this group of screens.

SMILES | PKA-R2B act | S100A4 inh HTS | CRFR2-BP antag | SIRT5 block | PKA-R1A act
CO[C@@H]1CN(C)C(=O)c2ccc(NS(=O)(=O)c3cn(C)cn3)cc2OC[C@@H](C)N(C)C[C@H]1C | . | -3 | . | -3 | .
C[C@H](CO)N1C[C@H](C)[C@H](CN(C)Cc2ccccc2)Oc2ccc(NC(=O)C3CC3)cc2CC1=O | . | 11 | . | 0 | .
COc1ccc(OC2C(=O)N(c3ccc(C)c(C)c3)C2c2ccc(OC)c(OC)c2)cc1 (stereo not drawn) | 1 | 3 | 17 | 0 | -10
CCC(=O)N[C@@H]1C=C[C@@H](CC(=O)NCc2ccc(OC)cc2)O[C@H]1CO | . | 15 | . | 1 | .
Cc1cccc(NS(=O)(=O)c2cccc(C(=O)N3CCN(c4ccccn4)CC3)c2)c1 | 0 | 11 | 115* | -2 | -6
COc1ccc(NC(=O)C(Sc2ccccc2)c2ccccc2)c(OC)c1 (stereo not drawn) | -14 | . | 51* | . | 0
COCCNCC(=O)C12CC3CC(CC(C3)C1)C2 | -11 | -3 | 13 | 23* | -6
CNC[C@@H]1Oc2c(NS(=O)(=O)c3c(C)noc3C)cccc2C(=O)N([C@H](C)CO)C[C@@H]1C | . | 10 | . | 6 | .
CO[C@H]1CN(C)C(=O)c2ccc(NS(=O)(=O)c3ccc(C)cc3)cc2OC[C@H](C)N(Cc2nccs2)C[C@@H]1C | . | 10 | . | -2 | .
CN(C)C(=O)c1ccc(-c2ccc(C3[C@@H]4CN(C(=O)Cc5ccccc5)C[C@H]3N4)cc2)cc1 (stereo partly drawn) | . | -18 | . | 17*! | .
C[C@@H]1CN([C@@H](C)CO)C(=O)c2cccc(N(C)C)c2O[C@@H]1CN(C)Cc1ccccc1 | . | 12 | . | 23* | .
C[C@@H]1CN([C@H](C)CO)C(=O)Cc2cc(NC(=O)C3CC3)ccc2O[C@@H]1CN(C)Cc1ccccc1 | . | 5 | . | 99* | .
C=CCCC(=O)N1CCC(n2nccc2NC(=O)c2ccc(OC)cc2)CC1 | 3 | -7 | 66* | 0 | 9
O=C(N[C@@H]1CC[C@H](CCNS(=O)(=O)c2ccccc2)O[C@H]1CO)c1cnccn1 | . | -2 | . | 28* | .
CCC(=O)N(C)C[C@H]1Oc2ncc(C#CC3(O)CCCC3)cc2C(=O)N([C@@H](C)CO)C[C@H]1C | . | -25 | . | -2.7* | .
COC(=O)c1c(NC(=O)CN2CCC3(O)CCCCC3C2c2ccc(OC)cc2OC)sc(C)c1C (stereo not drawn) | 0 | 3 | 6 | -3 | 5
O=C(NCCCO)C(=O)c1c(-c2ccccc2)cc2ccccn12 | -9 | 12 | 1 | 7 | -6
COc1ccc(C)cc1NC(=O)C1CCN(C(=O)C2CC(=O)N(c3ccc(C)cc3)C2)CC1 (stereo not drawn) | -2 | 6 | 5 | -2 | -14
C[C@H]1CN([C@@H](C)CO)C(=O)c2cccc(NC(=O)c3cnccn3)c2O[C@@H]1CN(C)Cc1ccccc1 | . | -6 | . | 8 | .
CC(=O)Nc1ccc(N2C(=O)CSC2c2ccccc2)cc1 (stereo not drawn) | -3 | -13 | 4 | 11 | 6
O=C(/C=C/c1ccccc1)Nc1cccc(S(=O)(=O)Nc2ccccc2F)c1 | -12 | 18 | -4 | 25* | -8
O=C(Nc1ccc(C(=O)N2CCCC2)cc1)c1ccccc1F | 0 | 6 | 66* | -4 | -6
COc1ccc(OC)c2c1sc(=NC(=O)C1COc3ccccc3O1)n2C (stereo not drawn) | -2 | -10 | 82* | 0 | -9
CC[n+]1c(/C=C/c2ccc(N(C)C)cc2)ccc2ccccc21 | 0 | -23 | -1 | 7 | 2
O=C(Nc1cccc(S(=O)(=O)N2CCCCC2)c1)c1ccc(S(=O)(=O)C(F)F)cc1 | -4 | -3 | 54* | -3 | -1
SMILES | PKA-R2B act | S100A4 inh HTS | CRFR2-BP antag | SIRT5 block | PKA-R1A act
CO[C@H]1CN(C)C(=O)c2ccc(NC(=O)c3ccccc3F)cc2OC[C@H](C)N(CC2CCOCC2)C[C@@H]1C | . | 5 | . | -2 | .
COCC(=O)N1[C@H](C#N)[C@H](c2ccccc2-c2cccc(F)c2)[C@H]1CO | . | 5 | . | 24* | .
Cc1nc(-c2ccccc2)sc1C(=O)NS(=O)(=O)c1ccc(CN2CCN(c3ccccc3)CC2)cc1 | . | -1 | . | 22* | .
CO[C@@H]1CN(C)C(=O)c2cc(C#N)ccc2OC[C@H]2O[C@H](CC[C@H]2OC)CCN(C)C(=O)[C@H]1C | . | -3 | . | -1 | .
CCC(=O)OCc1c(C(F)(F)F)nn(C)c1Sc1ccc(Cl)cc1 | 6 | . | 6 | . | 0
C/C=C/c1ccc2c(c1)O[C@@H](CN(C)Cc1ccccc1F)[C@H](C)CN([C@@H](C)CO)S2(=O)=O | . | 11 | . | 19* | .
CCCn1c(=N)n(CC(O)COc2ccc(C)cc2)c2ccccc21 (stereo not drawn) | 6 | -4 | 51* | -3 | 3
COC(=O)c1cc(OC)c(OC)cc1NC(=O)C(C)Sc1ccc(C)cc1 (stereo not drawn) | -1 | 0 | 50* | -1 | 4
COc1ccc(S(=O)(=O)N(C)C[C@@H]2Oc3ccc(NS(=O)(=O)c4ccc(F)cc4)cc3CC(=O)N([C@H](C)CO)C[C@@H]2C)cc1 | . | -5 | . | 4 | .
Cc1ccc(NS(=O)(=O)c2cccc(C(=O)NCCCn3ccnc3)c2)cc1 | -11 | 2 | -7 | 2 | 2
O=C(NC1CCCCC1)N1CC(=O)N2[C@H](CO)[C@@H](c3ccc(-c4cccnc4)cc3)[C@H]2C1 | . | -3 | . | 1 | .
C[C@H](NC(=O)C[C@H]1CC[C@H]2[C@@H](COC[C@@H](O)CN2C(=O)Nc2cc(Cl)cc(Cl)c2)O1)c1ccccc1 | . | 3 | . | 1 | .
Cc1ccccc1-c1ccc2c(c1)O[C@H](CN(C)C(=O)c1ccccn1)[C@H](C)CN([C@@H](C)CO)S2(=O)=O | . | 2 | . | 2 | .
C[C@@H]1CN([C@H](C)CO)C(=O)c2cc(NC(=O)c3ccncc3)ccc2O[C@@H](C)CCCCO[C@H]1CN(C)C(=O)Nc1ccc2c(c1)OCO2 | . | 0 | . | -3 | .
O=C(Nc1cc(F)ccc1F)N[C@H]1CC[C@H](CCn2cc(C3CCCC3)nn2)O[C@H]1CO | . | 9 | . | 1 | .
O=C(NCCCc1ccccc1)c1cccc([N+](=O)[O-])c1 | -6 | 0 | 55* | -1 | -8
